Assay results: ChEMBL document CHEMBL1137269, “Identification of substituted 4-aminopiperidines and 3-aminopyrrolidines as potent MCH-R1 antagonists for the treatment of obesity” (Bioorg Med Chem Lett, 2006)

What was measured:
[1] = target: T1, Melanin-concentrating hormone receptor 1 (Homo sapiens, UniProt Q99705); assay: Binding activity against human MCH-R1
Summary of the method: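 Whole-cell competition binding in HEK-293 cells overexpressing MCH-R1 (SLC-1). Cells were incubated with varying compound concentrations plus 25 nM europium-labelled MCH, then washed free of unbound label, and residual bound europium-MCH was quantified. Non-specific binding was defined with unlabelled MCH. Values are means of at least two experiments unless indicated otherwise.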

[2] = target: T1, Melanin-concentrating hormone receptor 1; assay: Inhibition of MCH-mediated calcium release by CHO cells expressing human MCH-R1; assay type: functional, cell-based

T1 sequence (Q99705 whole entry): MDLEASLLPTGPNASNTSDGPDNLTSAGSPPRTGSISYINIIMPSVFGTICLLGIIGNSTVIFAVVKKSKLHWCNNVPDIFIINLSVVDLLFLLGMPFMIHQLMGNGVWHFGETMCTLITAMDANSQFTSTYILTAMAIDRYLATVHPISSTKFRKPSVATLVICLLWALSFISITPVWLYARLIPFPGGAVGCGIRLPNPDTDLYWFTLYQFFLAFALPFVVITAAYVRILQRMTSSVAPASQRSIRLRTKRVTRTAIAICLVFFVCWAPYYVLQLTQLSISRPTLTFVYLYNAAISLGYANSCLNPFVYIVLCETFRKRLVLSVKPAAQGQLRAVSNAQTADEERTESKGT

| Structure (SMILES) | Ki [1] [nM] | IC50 [2] [nM] |
| --- | --- | --- |
| COc1cc(OC)cc(C(=O)NC2CCN(C/C=C/c3ccccc3)CC2)c1 | 12 | – |
| COc1cc(OC)cc(C(=O)NC2CCN(CCCc3ccccc3)CC2)c1 | > 100000 | – |
| COc1cc(OC)cc(C(=O)NC2CCN(CC3CCc4ccccc4C3)CC2)c1 (centres undefined) | 136 | – |
| COc1cc(OC)cc(C(=O)NC2CCN(Cc3ccc4ccccc4n3)CC2)c1 | 625 | – |
| COc1cc(C(=O)NC2CCN(Cc3ccc4ccccc4c3)CC2)cc(OC)c1OC | 286 | – |
| COc1cc(OC)cc(C(=O)NC2CCN(Cc3ccccc3)CC2)c1 | 302 | – |
| O=C(NC1CCN(Cc2ccc3cc(F)ccc3c2)CC1)c1ccccc1 | 125 | 109 |
| COc1cc(OC)cc(C(=O)NC2CCN(Cc3ccc4cc(F)ccc4c3)CC2)c1 | 32 | – |
| COc1cc(C(=O)N[C@@H]2CCN(Cc3ccc4ccccc4c3)C2)ccc1F | 62 | – |
| COc1cc(OC)cc(C(=O)NC2CCN(C(C)c3ccc4ccccc4c3)CC2)c1 (centres undefined) | 25 | – |
| CCOc1cc(OCC)cc(C(=O)NC2CCN(Cc3ccc4ccccc4c3)CC2)c1 | 56 | – |
| COc1ccc(C(=O)NC2CCN(Cc3ccc4ccccc4c3)CC2)cc1OC | 1000 | – |
| COc1cc(OC)cc(C(=O)N(C)C2CCN(Cc3ccc4ccccc4c3)CC2)c1 | 169 | – |
| COc1cc(OC)cc(C(=O)N[C@@H]2CCN(C(C)c3ccc4ccccc4c3)C2)c1 (some centres undefined) | 12 | – |
| COc1cc(OC)cc(C(=O)N[C@@H]2CCN(C/C=C/c3ccccc3)C2)c1 | 17 | 42 |
| COc1cc(OC)cc(C(=O)NC2CCN(Cc3ccc4ccccc4c3)CC2)c1 | 27 | 62 |
| O=C(NC1CCN(Cc2ccc3ccccc3c2)CC1)c1cc(F)cc(F)c1 | 65 | – |
| O=C(NC1CCN(Cc2ccc3ccccc3c2)CC1)c1ccccc1 | 347 | 948 |
| COc1cc(C(=O)NC2CCN(Cc3ccc4ccccc4c3)CC2)ccc1F | 13 | – |
| COc1cccc(C(=O)N[C@@H]2CCN(Cc3ccc4ccccc4c3)C2)c1 | 67 | – |
| O=C(NC1CCN(Cc2ccc3ccccc3c2)CC1)c1ccc(F)c(F)c1 | 18 | 52 |
| COc1cc(OC)cc(C(=O)N[C@@H]2CCN(Cc3ccc4ccccc4c3)C2)c1 | 7 | 18 |

| Structure (SMILES) | Ki [1] [nM] | IC50 [2] [nM] |
| --- | --- | --- |
| O=C(NCc1ccc(F)c(F)c1)[C@H]1[C@@H]2CN(Cc3ccc4ccccc4c3)C[C@@H]21 | 40 | – |
| COc1cc(OC)cc(C(=O)NCCCNCc2ccc3ccccc3c2)c1 | > 100000 | – |
| O=C(NCc1ccc(F)c(F)c1)[C@@H]1[C@@H]2CN(Cc3ccc4ccccc4c3)C[C@@H]21 | > 100000 | – |
| O=C(NC1CCN(Cc2ccc3ccccc3c2)CC1)c1cc(F)c(F)c(F)c1 | 9 | – |
| COc1cc(OC)cc(C(=O)N[C@@H]2CCN(Cc3ccc4ccccc4c3)C[C@H]2C)c1 | 133 | – |
| COc1cc(OC)cc(C(=O)NC2(C)CCN(Cc3ccc4ccccc4c3)CC2)c1 | 86 | – |
| O=C(NC1CCN(Cc2ccc3ccccc3c2)CC1)c1ccc(Cl)cc1 | 232 | – |
| CN(C)c1cccc(C(=O)NC2CCN(Cc3ccc4ccccc4c3)CC2)c1 | 125 | – |
| COc1cc(OC)cc(C(=O)NC2CCCN(Cc3ccc4ccccc4c3)C2)c1 (centres undefined) | > 100000 | – |
| COc1cc(OC)cc(C(=O)NC2CCN(CC[C@H](O)c3ccccc3)CC2)c1 | 505 | – |
| COc1cc(OC)cc(C(=O)N[C@@H]2CCN(Cc3ccc4ccccc4c3)C[C@@H]2C)c1 | 170 | – |
| COc1cc(OC)cc(C(=O)N[C@H]2CCN(Cc3ccc4ccccc4c3)C2)c1 | 484 | – |
| COc1cc(OC)cc(C(=O)NC2CCN(Cc3ccc(Cl)c(Cl)c3)CC2)c1 | 205 | – |
| COc1cc(OC)cc(C(=O)NC2CCN(Cc3cc4ccccc4n3C)CC2)c1 | 142 | – |
| COc1cc(OC)cc(C(=O)NC2CC(C)(C)N(Cc3ccc4ccccc4c3)C(C)(C)C2)c1 | > 100000 | – |
| COc1cc(OC)cc(C(=O)N[C@@H]2CCN(Cc3ccccc3)C2)c1 | 8070 | – |
| O=C(NC1CCN(Cc2ccc3ccccc3c2)CC1)c1cccc(O)c1 | 570 | – |
| COc1cccc(C(=O)NC2CCN(Cc3ccc4ccccc4c3)CC2)c1 | 29 | – |
| COc1cc(OC)cc(C(=O)NC2CCN(Cc3ccc4cc(OC)ccc4c3)CC2)c1 | 99 | – |
| O=C(NC1CCN(Cc2ccc3ccccc3c2)CC1)c1ccc(F)cc1 | 36 | – |
| COc1cc(OC)cc(C(=O)N[C@@H]2CCN(C(C)/C=C/c3ccccc3)C2)c1 (some centres undefined) | 23 | – |
